Calls of active or inactive are those of the source. The rule behind the calls is not given here.
Columns and labels:
[1] = test system: MIN6; test: Protective activity against palmitic acid-induced injury in mouse MIN6 cells assessed as increase in cell proliferation measured after 24 hrs by CCK8 assay; format: functional, cell-based
Method in brief: (§1)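 Mouse MIN6 β-cells were kept in DMEM (25 mM glucose, 50 μM β-mercaptoethanol, 10% FBS) and grown 24 h on poly-L-lysine to 80–90% confluency. They were then exposed 24 h in serum-free DMEM to 0.4 mM palmitic acid (final) plus compound in 0.1% DMSO (final); liraglutide was the reference. Read-out was CCK-8 absorbance at 450 nm, blank-corrected. Proliferation (%) = (OD sample − OD model)/OD model × 100.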

[2] = test system: MIN6; test: Protective activity against palmitic acid-induced injury in mouse MIN6 cells assessed as increase in cell proliferation at 1 uM measured after 24 hrs by CCK8 assay; format: functional; method in brief: as §1
[3] = test system: MIN6; test: Protective activity against palmitic acid-induced injury in mouse MIN6 cells assessed as increase in cell proliferation at 5 uM measured after 24 hrs by CCK8 assay; format: functional; method in brief: as §1
[4] = test system: MIN6; test: Protective activity against palmitic acid-induced injury in mouse MIN6 cells assessed as increase in cell proliferation at 10 uM measured after 24 hrs by CCK8 assay; format: functional; method in brief: as §1
[5] = test system: MIN6; test: Protective activity against palmitic acid-induced injury in mouse MIN6 cells assessed as increase in cell proliferation at 5 and 10 uM measured after 24 hrs by CCK8 assay relative to DMSO control; format: functional
Method in brief: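 MIN6 mouse β cells grown in DMEM (25 mM glucose, 10% FBS, β-mercaptoethanol) on poly-L-lysine plates to 80−90% confluency, then exposed 24 h in serum-free DMEM to 0.4 mM palmitic acid (final) plus compound in 0.1% DMSO (final). CCK-8 absorbance read at 450 nm, with compound-only blanks. Proliferation change = (OD sample − OD model)/OD model × 100.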

[6] = test system: CHO; test: Induction of autophagy in CHO cells expressing GFP-LC3 assessed as GFP-LC3-2 accumulation at 25 uM measured after 8 hrs by flow cytometry; format: functional, Cricetulus griseus
Method in brief: (§2)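 CHO cells stably expressing GFP-LC3 (selected in 1 mg/mL G418, maintained in DMEM/10% FBS with 800 μg/mL G418) were grown overnight. They were then treated in triplicate at 10, 25 or 50 μM for 8 h, with 20 μM curcumin as the positive control, alone or with 0.1 μM bafilomycin A1. Cells were trypsinised, washed, saponin-permeabilised, and fluorescence at 488 nm read by flow cytometry (>15,000 events).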

[7] = test system: CHO; test: Induction of autophagy in CHO cells expressing GFP-LC3 assessed as GFP-LC3-2 accumulation at 25 uM measured after 8 hrs in presence of bafilomycin A1 by flow cytometry; format: functional, cell-based; conditions: Cricetulus griseus; method in brief: as §2
[8] = test system: CHO; test: Induction of autophagy in CHO cells expressing GFP-LC3 assessed as GFP-LC3-2 accumulation at 20 uM measured after 8 hrs by flow cytometry relative to control; format: functional, Cricetulus griseus
Method in brief: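 CHO cells stably expressing GFP-LC3 (clones selected in 1 mg/mL G418) were kept in DMEM with 10% FBS and 800 μg/mL G418, seeded in 24-well plates and grown overnight. They were treated in triplicate for 8 h, with untreated cells as blank and 20 μM curcumin as positive control. Cells were trypsinized, washed with PBS then 0.1% saponin/PBS, and fluorescence at 488 nm was read by flow cytometry (>15,000 events).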

## C[C@H](O)[C@]1(O)CC[C@@]2(O)[C@]1(C)[C@H](OC(=O)/C=C/C=C/c1ccccc1)C[C@@H]1[C@@]3(C)CC[C@H](O)C[C@]3(O)[C@H](O)C[C@]12O
[1]
  Activity: Dose-dependent effect
[2]
  Activity: -3.1%
[3]
  Activity: 4.2%
[4]
  Activity: 8.8%

## CO[C@H]1C[C@H](O[C@H]2[C@@H](O)C[C@H](O[C@H]3CC[C@]4(C)[C@H]5C[C@@H](OC(=O)/C=C/C=C/c6ccccc6)[C@@]6(C)[C@](O)(CC[C@@]6(O)[C@H](C)O)[C@]5(O)C[C@@H](O)[C@@]4(O)C3)O[C@@H]2C)O[C@H](C)[C@H]1O
[1]
  Activity: Dose-dependent effect
[2]
  Activity: 0.2%
[3]
  Activity: 81.7%
[4]
  Activity: 87.7%
[5]
  fold change (FC): 2
[6]
  fold change (FC): 2.1
[7]
  Activity: Active

## CO[C@H]1C[C@H](O[C@@H]2[C@@H](C)O[C@@H](O[C@H]3[C@@H](O)C[C@H](O[C@H]4CC[C@]5(C)[C@H]6C[C@@H](OC(=O)/C=C/C=C/c7ccccc7)[C@@]7(C)[C@](O)(CC[C@@]7(O)[C@H](C)O)[C@]6(O)C[C@@H](O)[C@@]5(O)C4)O[C@@H]3C)C[C@H]2OC)O[C@H](C)[C@H]1O[C@H]1C[C@@H](OC)[C@H](O)[C@@H](C)O1
[6]
  fold change (FC): 1.3
[7]
  Activity: Active

## C[C@H](O)[C@]1(O)CC[C@@]2(O)[C@]1(C)[C@H](OC(=O)/C=C/C=C/c1ccccc1)C[C@@H]1[C@@]3(C)CC[C@H](O[C@H]4C[C@H](O)[C@H](O)[C@@H](C)O4)C[C@]3(O)[C@H](O)C[C@]12O
[1]
  Activity: Dose-dependent effect
[2]
  Activity: 1.5%
[3]
  Activity: 4%
[4]
  Activity: 11.2%

## CCCCCCCCCCCCCCCC(=O)N[C@@H](CCC(=O)NCCCC[C@H](NC(=O)[C@H](C)NC(=O)[C@H](C)NC(=O)[C@H](CCC(N)=O)NC(=O)CNC(=O)[C@H](CCC(=O)O)NC(=O)[C@H](CC(C)C)NC(=O)[C@H](Cc1ccc(O)cc1)NC(=O)[C@H](CO)NC(=O)[C@H](CO)NC(=O)[C@@H](NC(=O)[C@H](CC(=O)O)NC(=O)[C@H](CO)NC(=O)[C@@H](NC(=O)[C@H](Cc1ccccc1)NC(=O)[C@@H](NC(=O)CNC(=O)[C@H](CCC(=O)O)NC(=O)[C@H](C)NC(=O)[C@@H](N)Cc1cnc[nH]1)[C@@H](C)O)[C@@H](C)O)C(C)C)C(=O)N[C@@H](CCC(=O)O)C(=O)N[C@@H](Cc1ccccc1)C(=O)N[C@H](C(=O)N[C@@H](C)C(=O)N[C@@H](Cc1c[nH]c2ccccc12)C(=O)N[C@@H](CC(C)C)C(=O)N[C@H](C(=O)N[C@@H](CCCNC(=N)N)C(=O)NCC(=O)N[C@@H](CCCNC(=N)N)C(=O)NCC(=O)O)C(C)C)[C@@H](C)CC)C(=O)O [LIRAGLUTIDE]
[2]
  Activity: 19.1%

## COc1cc(/C=C/C(=O)CC(=O)/C=C/c2ccc(O)c(OC)c2)ccc1O [CURCUMIN]
[8]
  fold change (FC): 1.7

## CO[C@H]1C[C@H](O[C@H]2[C@@H](O)C[C@H](O[C@H]3CC[C@]4(C)[C@H]5C[C@@H](OC(=O)/C=C/C=C/c6ccccc6)[C@@]6(C)[C@](O)(CC[C@@]6(O)[C@H](C)O)[C@]5(O)C[C@@H](O)[C@@]4(O)C3)O[C@@H]2C)O[C@H](C)[C@H]1O[C@H]1C[C@@H](OC)[C@H](O)[C@@H](C)O1
[6]
  fold change (FC): 2.5
[7]
  Activity: Active

## CO[C@H]1C[C@H](O[C@H]2[C@@H](O)C[C@H](O[C@H]3CC[C@]4(C)[C@H]5C[C@@H](OC(=O)/C=C/C=C/c6ccccc6)[C@@]6(C)[C@](O)(CC[C@@]6(O)[C@H](C)O)[C@]5(O)C[C@H](O)[C@@]4(O)C3)O[C@@H]2C)O[C@H](C)[C@H]1O[C@H]1C[C@@H](OC)[C@H](O)[C@@H](C)O1
[6]
  fold change (FC): 3.1
[7]
  Activity: Active
